In PMC10763849 (Journal of Enzyme Inhibition and Medicinal Chemistry, 2023):

Tested on: HCT116 (KRAS(mut)/p53(wt)) cells xenograft
Test: In vivo anti-tumour activity, HCT116 xenograft
Design: species or system BALB/c nude mice
Conditions: i.p. 10 mg/kg, every 3 d, five times; for body weight changes: BALB/c nude mice; for tumour volume compared with the vehicle group: HCT116 xenograft
Method in brief: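 Six-week-old BALB/c nude mice received 1 × 10^7 HCT116 cells in 200 µL subcutaneously in the right flank. At 80–120 mm3, mice were randomised into four groups of 5. They were dosed i.p. in PBS pH 7.4 (0.2 ml) every 3 days ×5: vehicle or test compound at 1, 10 or 20 mg/kg; a second study used 10 mg/kg with reference inhibitors. Tumour volume was (min² × max)/2, with body weight recorded; mean ± SD.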

Structure (SMILES): O=C(CCCCCCC(=O)Nc1ccccc1)NO [SAHA, Vorinostat]
- body weight changes: stable trend
- tumour volume compared with the vehicle group: smaller than that of the vehicle group

Structure (SMILES): CN1CCN(Cc2ccc(Nc3ncc(Cl)c(Nc4ccccc4S(=O)(=O)N(C)C)n3)cc2)CC1 [TP0903]
- body weight changes: stable trend
- tumour volume compared with the vehicle group: smaller than that of the vehicle group
